Results on 16 compounds are retold here after ChEMBL document CHEMBL4043061, “Potent, Selective, Allosteric Inhibition of Human Plasmin by Sulfated Non-Saccharide Glycosaminoglycan Mimetics” (J Med Chem, 2017).

A word on the IC50: it is the concentration needed to halve the response being measured. In general, Kd refers to the concentration at which binding is half-saturated.

Where only a bound is given, the exact number is not on record here.

Test [1] has as its target T1, Plasminogen (Homo sapiens, UniProt P00747). Nature of the test: Allosteric inhibition of full length human plasmin by using chromogenic substrate spectrozyme PL preincubated for 5 mins followed by substrate addition by spectrophotometric method. The procedure, abridged:
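Inhibitor added from 0–20 mM aqueous stocks, or vehicle. After 5 min, Spectrozyme PL added (1 mM stock). Residual activity taken from initial rate of A405 rise. Logistic fit gives IC50, efficacy and Hill slope.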

The target of test [2] is T1, Plasminogen. Nature of the test: Binding affinity to human plasmin assessed as loss of intrinsic tryptophan fluorescence at 250 uM by spectrofluorometric method.
The target in another test is Coagulation factor XI (Homo sapiens, UniProt P03951). Briefly: Inhibition of human F11a by using chromogenic substrate S-2366 preincubated for 5 mins followed by substrate addition by spectrophotometric method. The procedure, abridged: (§1)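 Tris-HCl pH 7.4 buffer (100 mM NaCl, 2.5 mM CaCl2, 0.1% PEG8000, 0.02% Tween80) at 37 °C; factor IXa buffer also held 33% ethylene glycol. Final enzyme: factor Xa 1.09 nM, XIa 0.75 nM, XIIa 10 nM, IXa 250 nM, trypsin 0.145 µg/mL, chymotrypsin […]. Inhibitor from 0–20 mM stock, 5 min preincubation, then substrate. Initial A405 rate, sigmoidal dose–response fit.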

The target in the next test is Coagulation factor X (Homo sapiens, UniProt P00742). Nature of the test: Inhibition of human F10a by using chromogenic substrate spectrozyme F10a preincubated for 5 mins followed by substrate addition by spectrophotometric method. The procedure, abridged: as §1
The next test has as its target Prothrombin (Homo sapiens, UniProt P00734). Briefly: Inhibition of human thrombin by using chromogenic substrate spectrozyme TH preincubated for 5 mins followed by substrate addition by spectrophotometric method. The procedure, abridged: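 Thrombin at 6 nM final, 25 °C, in 20 mM Tris-HCl pH 7.4 with 100 mM NaCl, 2.5 mM CaCl2, 0.1% PEG8000, 0.02% Tween80. Inhibitor (0–20 mM stock) or vehicle preincubated 5 min with enzyme. Spectrozyme TH added (1.0 mM stock). Residual activity read as initial rate of A405 increase and fitted to a sigmoidal dose–response curve.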

For the next test, the target named is Coagulation factor IX (Homo sapiens, UniProt P00740). Nature of the test: Inhibition of human F9a by using chromogenic substrate spectrozyme F9a preincubated for 5 mins followed by substrate addition by spectrophotometric method.
Test [3] can be described thus: Inhibition of human trypsin using chromogenic substrate SS-2222 preincubated for 5 mins followed by substrate addition by spectrophotometric method. A digest of the protocol:
as §1

In the next test the target is T2, Coagulation factor XII (Homo sapiens, UniProt P00748).
T2 sequence (P00748 whole entry): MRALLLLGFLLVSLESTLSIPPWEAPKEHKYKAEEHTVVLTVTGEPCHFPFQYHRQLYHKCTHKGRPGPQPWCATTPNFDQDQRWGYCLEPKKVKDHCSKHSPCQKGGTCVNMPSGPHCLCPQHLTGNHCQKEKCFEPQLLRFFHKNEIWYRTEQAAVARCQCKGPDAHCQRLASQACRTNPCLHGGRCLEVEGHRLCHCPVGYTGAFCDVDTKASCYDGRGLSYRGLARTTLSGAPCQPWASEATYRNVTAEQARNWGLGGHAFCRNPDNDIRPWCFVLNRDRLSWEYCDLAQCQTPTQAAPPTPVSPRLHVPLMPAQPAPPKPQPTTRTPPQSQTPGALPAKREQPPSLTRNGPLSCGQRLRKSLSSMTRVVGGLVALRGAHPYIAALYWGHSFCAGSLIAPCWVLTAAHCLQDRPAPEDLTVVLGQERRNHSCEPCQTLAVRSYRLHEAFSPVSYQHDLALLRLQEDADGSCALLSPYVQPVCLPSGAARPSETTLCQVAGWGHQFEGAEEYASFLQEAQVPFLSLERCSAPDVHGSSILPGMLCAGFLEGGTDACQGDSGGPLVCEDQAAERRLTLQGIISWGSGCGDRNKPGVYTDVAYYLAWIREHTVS
Briefly: Inhibition of human F12a by using chromogenic substrate spectrozyme F12a preincubated for 5 mins followed by substrate addition by spectrophotometric method.

The nature of test [4]: Inhibition of human chymotrypsin using chromogenic substrate spectrozyme Cty preincubated for 5 mins followed by substrate addition by spectrophotometric method. A digest of the protocol: as §1
Test [5] has as its target T1, Plasminogen. Nature of the test: Binding affinity to human dansyl-EGR-chloromethylketone-plasmin complex assessed as loss of intrinsic tryptophan fluorescence by spectrofluorometric method.

T1 sequence (P00747 97-580 limits assumed): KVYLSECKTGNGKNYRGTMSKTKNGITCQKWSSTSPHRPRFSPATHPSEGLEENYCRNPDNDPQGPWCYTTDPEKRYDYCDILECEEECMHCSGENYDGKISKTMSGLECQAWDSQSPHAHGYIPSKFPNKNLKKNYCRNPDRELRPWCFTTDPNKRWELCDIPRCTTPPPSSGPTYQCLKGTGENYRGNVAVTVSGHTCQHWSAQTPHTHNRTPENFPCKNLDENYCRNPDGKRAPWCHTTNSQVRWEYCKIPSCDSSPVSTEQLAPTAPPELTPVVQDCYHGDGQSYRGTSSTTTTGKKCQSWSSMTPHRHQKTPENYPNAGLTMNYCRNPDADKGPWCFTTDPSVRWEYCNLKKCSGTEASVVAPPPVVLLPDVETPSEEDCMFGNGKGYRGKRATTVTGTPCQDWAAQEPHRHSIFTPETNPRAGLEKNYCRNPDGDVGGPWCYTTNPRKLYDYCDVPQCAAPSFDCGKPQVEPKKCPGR
T1 sequence (P00747 581-810 limits assumed): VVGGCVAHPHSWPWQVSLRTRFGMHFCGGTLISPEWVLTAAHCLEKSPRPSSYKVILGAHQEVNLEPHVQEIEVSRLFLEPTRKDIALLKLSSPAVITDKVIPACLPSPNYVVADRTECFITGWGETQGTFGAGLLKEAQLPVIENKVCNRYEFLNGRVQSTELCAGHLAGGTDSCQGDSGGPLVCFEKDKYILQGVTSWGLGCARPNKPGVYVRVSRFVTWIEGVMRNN
Chain of Coagulation factor XI (P03951 19-387 limits assumed): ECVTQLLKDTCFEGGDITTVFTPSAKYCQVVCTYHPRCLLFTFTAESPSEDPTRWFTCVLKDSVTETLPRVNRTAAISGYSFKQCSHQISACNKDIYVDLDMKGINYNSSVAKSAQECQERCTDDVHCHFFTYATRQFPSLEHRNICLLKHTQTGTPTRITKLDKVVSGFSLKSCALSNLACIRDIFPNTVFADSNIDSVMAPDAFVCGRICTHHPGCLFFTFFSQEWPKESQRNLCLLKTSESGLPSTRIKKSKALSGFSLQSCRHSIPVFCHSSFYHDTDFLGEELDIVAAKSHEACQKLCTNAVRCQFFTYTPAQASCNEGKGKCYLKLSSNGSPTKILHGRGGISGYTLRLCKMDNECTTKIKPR
Chain of Coagulation factor XI (P03951 388-625 limits assumed): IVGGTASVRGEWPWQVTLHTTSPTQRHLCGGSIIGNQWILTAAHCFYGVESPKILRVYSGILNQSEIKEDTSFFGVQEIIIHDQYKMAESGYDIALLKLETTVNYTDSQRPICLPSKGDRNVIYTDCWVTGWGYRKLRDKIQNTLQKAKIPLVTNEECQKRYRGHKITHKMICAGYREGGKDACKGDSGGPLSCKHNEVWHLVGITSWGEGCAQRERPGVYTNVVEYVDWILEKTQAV
Chain of Coagulation factor X (P00742 41-179 limits assumed): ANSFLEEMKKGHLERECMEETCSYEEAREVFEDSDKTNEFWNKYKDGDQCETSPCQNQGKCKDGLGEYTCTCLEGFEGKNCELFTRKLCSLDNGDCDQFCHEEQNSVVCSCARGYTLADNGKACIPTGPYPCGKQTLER
Chain of Coagulation factor X (P00742 235-488 limits assumed): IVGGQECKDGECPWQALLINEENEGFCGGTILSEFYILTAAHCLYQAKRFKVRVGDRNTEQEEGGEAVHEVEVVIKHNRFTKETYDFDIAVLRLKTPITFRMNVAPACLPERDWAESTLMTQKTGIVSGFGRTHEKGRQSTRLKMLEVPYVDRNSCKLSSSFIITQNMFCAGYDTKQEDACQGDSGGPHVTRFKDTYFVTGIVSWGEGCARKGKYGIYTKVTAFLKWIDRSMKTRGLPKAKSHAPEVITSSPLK
Chain of Coagulation factor IX (P00740 47-191 limits assumed): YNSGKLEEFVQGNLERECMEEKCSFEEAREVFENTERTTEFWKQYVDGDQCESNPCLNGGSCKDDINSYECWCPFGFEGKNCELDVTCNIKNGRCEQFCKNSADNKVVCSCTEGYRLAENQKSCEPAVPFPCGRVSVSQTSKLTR
Chain of Coagulation factor IX (P00740 227-461 limits assumed): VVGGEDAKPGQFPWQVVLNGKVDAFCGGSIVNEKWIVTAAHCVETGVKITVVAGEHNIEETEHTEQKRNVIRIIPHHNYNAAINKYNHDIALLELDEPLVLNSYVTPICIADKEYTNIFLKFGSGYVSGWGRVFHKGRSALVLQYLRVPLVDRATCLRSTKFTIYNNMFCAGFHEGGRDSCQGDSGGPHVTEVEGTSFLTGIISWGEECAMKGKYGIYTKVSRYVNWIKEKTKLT

In turn, `O=c1cc(-c2ccc(OS(=O)(=O)O)cc2)oc2cc(OS(=O)(=O)O)cc(OCCCCOc3cc(OS(=O)(=O)O)cc4oc(-c5ccc(OS(=O)(=O)O)cc5)cc(=O)c34)c12` displayed a 50% inhibitory concentration (IC50) against Plasminogen [1] of 282 µM.
In the case of `O=c1cc(-c2ccc(OS(=O)(=O)O)cc2)oc2cc(OS(=O)(=O)O)cc(OC/C=C/COc3cc(OS(=O)(=O)O)cc4oc(-c5ccc(OS(=O)(=O)O)cc5)cc(=O)c34)c12`, on Plasminogen [1], the IC50 stood at 121 µM. Besides, the Kd on Plasminogen [2] amounted to 3.6 µM.
As to `O=c1c(O)c(-c2ccc(O)c(O)c2)oc2cc(O)cc(OCc3ccc(COc4cc(O)cc5oc(-c6ccc(O)c(O)c6)c(O)c(=O)c45)cc3)c12`, the half-inhibitory concentration (IC50) against Coagulation factor XI stood at 208 µM; at Coagulation factor X, 212 µM; at Plasminogen [1], 116 µM; at Prothrombin it was 267 µM.
Compound `O=c1cc(-c2ccc(OS(=O)(=O)O)cc2)oc2cc(OS(=O)(=O)O)cc(OCc3ccc(-c4ccc(COc5cc(OS(=O)(=O)O)cc6oc(-c7ccc(OS(=O)(=O)O)cc7)cc(=O)c56)cc4)cc3)c12` gave a half-maximal inhibitory concentration (IC50) against Plasminogen [1] of 47 µM.
As to `O=c1c(OS(=O)(=O)O)c(-c2ccc(OS(=O)(=O)O)c(OS(=O)(=O)O)c2)oc2cc(OS(=O)(=O)O)cc(OCc3cccc(COc4cc(OS(=O)(=O)O)cc5oc(-c6ccc(OS(=O)(=O)O)c(OS(=O)(=O)O)c6)c(OS(=O)(=O)O)c(=O)c45)n3)c12`, the half-inhibitory concentration (IC50) at Plasminogen [1] turned out to be 231 µM.
On Plasminogen [1], `O=c1c(OS(=O)(=O)O)c(-c2ccc(OS(=O)(=O)O)c(OS(=O)(=O)O)c2)oc2cc(OS(=O)(=O)O)cc(OCc3cccc(COc4cc(OS(=O)(=O)O)cc5oc(-c6ccc(OS(=O)(=O)O)c(OS(=O)(=O)O)c6)c(OS(=O)(=O)O)c(=O)c45)c3)c12` gave a 50% inhibitory concentration (IC50) of 73 µM.
Turning to `O=c1cc(-c2ccc(OS(=O)(=O)O)cc2)oc2cc(OS(=O)(=O)O)cc(OCc3cccc(COc4cc(OS(=O)(=O)O)cc5oc(-c6ccc(OS(=O)(=O)O)cc6)cc(=O)c45)c3)c12`, at Plasminogen [1], half-maximal inhibition (IC50) was put at 34 µM.
`O=c1c(OS(=O)(=O)O)c(-c2ccc(OS(=O)(=O)O)c(OS(=O)(=O)O)c2)oc2cc(OS(=O)(=O)O)cc(OCc3ccc(COc4cc(OS(=O)(=O)O)cc5oc(-c6ccc(OS(=O)(=O)O)c(OS(=O)(=O)O)c6)c(OS(=O)(=O)O)c(=O)c45)cc3)c12`: the IC50 against Coagulation factor XI was 180 µM; at Coagulation factor X, 505 µM; against Coagulation factor IX, greater than 2000 µM; against Prothrombin it was 156 µM; in [3], greater than 440 µM; against Coagulation factor XII, greater than 1000 µM. In test [4], this compound returned an IC50 of 196 µM.
`O=c1cc(-c2ccc(OS(=O)(=O)O)cc2)oc2cc(OS(=O)(=O)O)cc(OCCOc3cc(OS(=O)(=O)O)cc4oc(-c5ccc(OS(=O)(=O)O)cc5)cc(=O)c34)c12` showed an IC50 against Plasminogen [1] of 71 µM.
At Plasminogen [1], `O=c1cc(-c2ccc(OS(=O)(=O)O)cc2)oc2cc(OS(=O)(=O)O)cc(OCc3ccc(COc4cc(OS(=O)(=O)O)cc5oc(-c6ccc(OS(=O)(=O)O)c(OS(=O)(=O)O)c6)c(OS(=O)(=O)O)c(=O)c45)cc3)c12` gave an IC50 of 14 µM.
In turn, `O=c1cc(-c2ccc(OS(=O)(=O)O)cc2)oc2cc(OS(=O)(=O)O)cc(OCCCOc3cc(OS(=O)(=O)O)cc4oc(-c5ccc(OS(=O)(=O)O)cc5)cc(=O)c34)c12` had an IC50 on Plasminogen [1] greater than 1000 µM.
On the same count and under the same terms, to `O=c1cc(-c2ccc(OS(=O)(=O)O)cc2)oc2cc(OS(=O)(=O)O)cc(OCc3ccc(COc4cc(OS(=O)(=O)O)cc5oc(-c6ccc(OS(=O)(=O)O)cc6)cc(=O)c45)cc3)c12` belongs 34 µM.
As to `Cc1cc(COc2cc(OS(=O)(=O)O)cc3oc(-c4ccc(OS(=O)(=O)O)cc4)cc(=O)c23)c(C)cc1COc1cc(OS(=O)(=O)O)cc2oc(-c3ccc(OS(=O)(=O)O)cc3)cc(=O)c12`, the dissociation constant (Kd) at Plasminogen [5] was determined as 5.4 µM; on Plasminogen [2], 1.9 µM. This compound came in with a concentration for half-maximal inhibition (IC50) at Plasminogen [1] of 20 µM.
`O=c1c(OS(=O)(=O)O)c(-c2ccc(OS(=O)(=O)O)c(OS(=O)(=O)O)c2)oc2cc(OS(=O)(=O)O)cc(OCc3ccc(-c4ccc(COc5cc(OS(=O)(=O)O)cc6oc(-c7ccc(OS(=O)(=O)O)c(OS(=O)(=O)O)c7)c(OS(=O)(=O)O)c(=O)c56)cc4)cc3)c12` yielded a half-inhibitory concentration (IC50) against Plasminogen [1] of 37 µM.
On Plasminogen [1], `Cc1cc(COc2cc(OS(=O)(=O)O)cc3oc(-c4ccc(OS(=O)(=O)O)c(OS(=O)(=O)O)c4)c(OS(=O)(=O)O)c(=O)c23)c(C)cc1COc1cc(OS(=O)(=O)O)cc2oc(-c3ccc(OS(=O)(=O)O)c(OS(=O)(=O)O)c3)c(OS(=O)(=O)O)c(=O)c12` displayed an IC50 of 6.5 µM. Also, the Kd on Plasminogen [2] was 1 µM.
At Plasminogen [1], `O=c1cc(-c2ccc(OS(=O)(=O)O)cc2)oc2cc(OS(=O)(=O)O)cc(OCc3cccc(COc4cc(OS(=O)(=O)O)cc5oc(-c6ccc(OS(=O)(=O)O)cc6)cc(=O)c45)n3)c12` returned a half-maximal inhibitory concentration (IC50) of 42 µM.
